This is one part of a sample in which hits are shown more often than they occur.
HUVEC prolif 384 – blocks proliferation of human endothelial cells | HUVEC proliferation, CellTiter-Glo luminescence, 72 h; hits give low values | viability, % at 10 µM (by protocol) | 86,000 compounds, 1.1% hits;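 active = viability at or below 30%; inactive = viability above 30%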;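 note: 100% = median luminescence of DMSO-only cell control wells on each plate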
HCT116 PTEN-null – suppresses growth of cells with PTEN deletion. 140,000 compounds, 1.2% hits. AID 827. viability, % at 10 µM. HCT116 PTEN-null viability, CellTiter-Glo, 60 h; hits give low values;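 active = viability at or below a set limit, 4 SD under the median of all tested compounds, cut at about 3.7% in these data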;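 note: PTEN knockout HCT116 line with beta catenin targeted HCT116 as companion control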
H69AR inhibit – growth inhibitors of human H69AR lung tumor cells; H69AR lung tumor viability, ATP luminescence, 72 h; hits give low values; viability, % at 10 µM; 85,000 compounds, 6% hits; AID 598;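 active = viability at or below 40%; inactive = viability above 40%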;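 note: multidrug resistant small cell line overexpressing MRP-1 efflux transporter; 100% = mean luminescence of untreated control wells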
bCat KO growth – beta-catenin-lacking colon tumor cell growth suppression | AID 818 | viability, % at 10 µM | 140,000 compounds, 1.5% hits | HCT116 beta-catenin knockout viability, CellTiter-Glo, 60 h; hits give low values;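 active = viability at or under a set limit, the compound median less 4 SD, cut at about 6% in these data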;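 note: 0% = Hyamine 1622 control at 20 µM and 100% = untreated cell control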
Fibroblast inh – blocks proliferation of human lung fibroblasts; LL 47 human lung fibroblast viability, ATP luminescence; hits give low values; viability, % at 10 µM; 85,000 compounds, 1.1% hits; AID 719;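 active = viability at or below 50% in the single dose screen; inactive = viability above 50%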;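 note: compound exposure lasted 72 h before the ATP readout; 100% = median luminescence of untreated cell-only wells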
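Times – overnight cell rest, 72 h compound treatment at 37 °C · Test system – human lung fibroblast line LL 47, low passage · Amount – 1,150 cells in each well · Controls – cell-only wells, no compound · Doses – 0.1% DMSO in all compound wells · Measured by – CellTiter-Glo luminescence · Buffer or medium – IMEM plus 15% FBS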
Starred values were filed as active, the others as inactive; . = no result shown.

SMILES	HUVEC prolif 384	HCT116 PTEN-null	H69AR inhibit	bCat KO growth	Fibroblast inh
Cc1ccc(Nc2cc(C)nc3nnnn23)cc1	95	97	97	103	101
CN(C)S(=O)(=O)c1cccc(C(=O)OCC(=O)NC2CCCc3ccccc32)c1 (stereo not drawn)	.	98	.	95	.
COC(=O)c1sc(N2C(=O)c3oc4ccccc4c(=O)c3C2c2cccs2)nc1C (stereo not drawn)	.	47	.	65	.
N#C/C(=C/c1ccc(N2CCCCCC2)o1)c1ccc(F)cc1	56	33	2.8*	46	11*
O=C(CSc1nnc(-c2ccc(Br)cc2)n1CCc1ccccc1)NC1CCS(=O)(=O)C1 (stereo not drawn)	.	91	.	86	.
S=C(Nc1ccccc1)c1ccccn1	93	10	1.2*	31	96
CCC(C)(C)n1nnnc1CN1CCC(c2nc3ccc(C)cc3[nH]2)CC1	63	38	12*	20	84
Cc1ccc(S(=O)(=O)N(C)CC(=O)OCC(=O)NC(c2ccccc2)c2ccccc2)cc1	.	97	.	96	.
CCOC(=O)c1cc2c(n(-c3ccccc3)c1=O)CC(C)(C)CC2=O	87	88	36*	105	89
Cn1c(-c2ccc3ccccc3n2)nc2cnccc21	29*	57	74	66	87
Cn1c(CNc2cccc(Cl)c2)nnc1SCC(=O)OC1CCCCC1	19*	94	106	104	82
Cc1ccccc1Cn1ccc(NC(=O)c2cnn3c(C(F)(F)F)cc(-c4ccco4)nc23)n1	75	65	34*	58	100
CCCCOc1ccc(-c2nc(SCC(N)=O)n[nH]2)cc1	98	98	89	99	111
COc1ccc(CNS(=O)(=O)c2cccc(S(=O)(=O)N3CCOCC3)c2)cc1	98	99	98	79	108
COc1ccc(NC(=O)Cc2c(F)cccc2Cl)c(OC)c1	.	97	.	103	.
O=C(NCCC1=CCCCC1)c1ccc(=O)oc1	108	95	48	98	101
C=C(C)COc1ccc(-c2[nH]ncc2Oc2cccc(OC)c2)c(O)c1	5.2*	24	1.3*	17	55
Cc1cc(C)c(S(=O)(=O)n2c([N+](=O)[O-])cnc2C)c(C)c1	.	94	.	94	.
Cc1nc(Oc2ccc(S(=O)(=O)N3CCOCC3)cc2Cl)c2c3c(sc2n1)CCCC3	.	28	.	19	.
O=C(NCc1cccs1)C1CCN(c2ccc(S(=O)(=O)N3CCOCC3)cc2Cl)CC1	54	10	18*	12	59
O=[N+]([O-])c1ccc(N2CCC(O)CC2)nc1	.	100	.	96	.
Cc1cccnc1Nc1nc(-c2ccccn2)cs1	16*	0.8*	0.4*	0.7*	3.2*
Cc1ccc2occ(C(c3nnnn3C3CCCC3)N3CCN(C(=O)c4ccco4)CC3)c(=O)c2c1 (stereo not drawn)	93	77	60	83	100
Cc1cc(NC(=O)c2ccc3c(c2)C(=O)N(C)C3=O)no1	94	108	91	103	103
Cc1cc(C)cc(Cn2ncc(Cl)c(Cl)c2=O)c1	.	1.6*	.	1.9*	.
SMILES	HUVEC prolif 384	HCT116 PTEN-null	H69AR inhibit	bCat KO growth	Fibroblast inh
O=C(OCC#CCSc1nnc(-c2cccc3ccccc23)o1)c1cccs1	82	86	35*	92	98
CCCn1c(SCC(=O)c2ccc3c(c2)NC(=O)CO3)nc2ccccc21	.	28	.	4.6*	.
COc1ccc(-c2nn(-c3ccccc3)cc2/C=N/N2C(=O)CSC2=S)cc1	4.0*	91	60	100	59
CCCCNC(=S)N/N=C/c1ccc(OCC(=O)Nc2c(C)cc(C)cc2C)c(OC)c1	.	88	.	76	.
CC(NC(=O)CSc1nc2sc3c(c2c(=O)n1-c1ccccc1)CCCC3)c1ccccc1 (stereo not drawn)	67	70	1.9*	71	92
COC(=O)c1ccc(C(=O)NC(=S)Nc2ccc3nc(SC)sc3c2)cc1	.	1.5*	.	0.9*	.
CCOC(=O)N1CCN(S(=O)(=O)c2ccc(C(=O)NNc3nc4c(C)cccc4s3)cc2)CC1	.	11	.	11	.
Cc1ccc([N+](=O)[O-])cc1-c1[nH]c(-c2ccc(O)c(O)c2)nc1-c1ccccc1	52	28	10*	35	80
COc1cc2c3nnc(-c4ccc(F)cc4)c-3cn(Cc3ccc(C)cc3)c2cc1OC	38	97	43	85	68
COc1ccc(NS(=O)(=O)c2cc([N+](=O)[O-])ccc2N/N=C\c2c(C)[nH]c3ccccc23)cc1	.	3.8*	.	14	.
O=[N+]([O-])/C=C/c1cn(Cc2ccccc2)c2ccccc12	.	1.1*	.	1.6*	.
O=C1N=C(N2CCOCC2)S/C1=C1\C(=O)N(Cc2ccccc2)c2ccccc21	55	70	29*	80	77
CC(=O)N1CCC(N(CCN2CCOCC2)C(=S)Nc2cc(C)ccc2C)CC1	.	98	.	102	.
N#CCCCN1C(=O)C(O)(CC(=O)c2ccc3c(c2)OCCO3)c2ccccc21 (stereo not drawn)	94	100	92	78	103
Clc1ccc(OCCCNCc2ccccc2)c(Br)c1	.	1.7*	.	1.2*	.
C=CCNC(=O)CCCCC(=O)NCC=C	96	105	32*	94	97
COc1ccc(/C=C2\COc3ccccc3C2=O)cc1OC	.	1.1*	.	1.6*	.
N#CC(C#N)=c1ccc2c(c1)NC1(CCCCC1)N=2	28*	1.3*	1.1*	1.4*	7.4*
CCOC(=O)Cc1csc(/N=C/c2c(O)n(-c3ccccc3C(F)(F)F)c(=O)c3ccccc23)n1	.	62	.	76	.
O=C(/C=C/c1ccc(Br)cc1)c1ccc(NC2=NCCCS2)cc1	.	2.4*	.	3.2*	.
CN1/C(=C\C(=O)c2cccs2)Sc2ccccc21	71	64	40*	66	81
O=C1C(C=Nc2ccccc2)=C(O)c2ccccc21	80	86	63	91	102
COc1ccc(C2c3ccc4ccccc4c3Oc3ncn4nc(Cc5ccccc5)nc4c32)cc1OC (stereo not drawn)	.	71	.	84	.
Cc1ccc(S(=O)(=O)N2CCN(c3ccc(C(=O)N4CCOCC4)cc3[N+](=O)[O-])CC2)cc1	.	87	.	82	.
COc1ccccc1-n1c(CNC(=O)c2ccco2)nnc1SCC(=O)Nc1nccs1	71	84	33*	86	95

Source: PubChem
